As a reminder, the IC50 is the concentration at which inhibition is half-maximal. Usually solubility stands for the concentration that dissolves in the medium under given conditions.

Structures are written as SMILES. Converted amounts (≈) assume the structure as drawn.

One data set has as its system A549 cells. The experiment in a line: Cell proliferation activity assay. In kind it is cell-based. Conditions: Homo sapiens, A549, read-out: IC50 on A549 cells. The gist of the method:
(§1)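 Cells were kept in DMEM with 10% FBS and 1% penicillin–streptomycin at 37 °C and 5% CO2, and passaged with 0.25% trypsin-EDTA at 80–90% confluency. They were seeded at 5 × 10^3 cells/well, grown 24 h, then given test compound at 5, 10, 20, 40, 60, 80 or 100 μM final, with 1% DMSO as control. Read-out was MTT absorbance at 490 nm, as viability versus control. IC50 was fitted from viability data; 3–5 replicates per sample; mean ± SD of three independent experiments.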

The subject of another data set is MCF-7 cells. Kind of data set: Cell proliferation activity assay. In kind it is cell-based. The settings on record: Homo sapiens, MCF7, read-out: IC50 on MCF-7 cells. The method in brief:
as §1

The subject of data set [1] is HeLa cells. The experiment in a line: Cell proliferation activity assay. It counts as cell-based. Conditions: Homo sapiens, read-out: IC50 on HeLa cells. The gist of the method: as §1
The nature of data set [2]: Solubility measurement in distilled water. It counts as physicochemical. The settings on record: 37 °C, thermodynamic from solid. The method in brief: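 Excess solid test compound in distilled water was shaken 24 h at 37 °C (100 rpm), then centrifuged at 10,000 rpm for 10 min. Supernatant absorbance was read at 217 nm and solubility calculated from a standard curve.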

The subject of data set [3] is HeLa cells. Kind of data set: Annexin V/PI apoptosis assay by flow cytometry. The settings on record: 20 μM, 24 h, control group 6.2%. It counts as cell-based. On the technique in general: Flow cytometry measures light scatter and fluorescence of single cells or particles in a stream.

In the case of `CC(C)=CCC[C@](C)(O)[C@H]1CC[C@]2(C)[C@@H]1[C@H](O)C[C@@H]1[C@@]3(C)CC[C@H](O[C@@H]4O[C@H](CO)[C@@H](O)[C@H](O)[C@H]4O)C(C)(C)[C@@H]3CC[C@]12C` [Rh2, Ginsenoside Rh2], the 50% inhibitory concentration (IC50) was 85.3 µM with A549 cells, 73.6 µM in the data set with MCF-7 cells and 68 µM in the data set with HeLa cells [1]. In data set [2], this molecule registered a solubility at 24 h of 74 µg/mL (≈ 119 µM). Also, the “percentage of early and late apoptosis” value in the data set with HeLa cells [3] is reported as 5.3%.

The record behind these values is article PMC10193561 (ACS Omega, 2023).
